Reference: ChEMBL document CHEMBL3046406, “Herbicidal potential of ophiobolins produced by Drechslera gigantea” (2006)
The source made the active and inactive calls. The rule behind the calls is not given here.

What was measured:
Format in all cases: functional
Oloptum miliaceum [1] = test: Herbicidal activity against Piptatherum miliaceum assessed as diameter of leaf necrosis at 50 ug/ml measured after 2 days post compound treatment by leaf puncture assay
Outline: (§1)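 Detached leaf segments (about 5 cm) from young greenhouse-grown plants, each with a superficial puncture lesion (0.5 mm) made by glass capillary. Compound dissolved in DMSO, diluted with distilled water (final DMSO 2%), 8 µL droplet applied. Segments held on moist filter paper at 25 °C under continuous fluorescent light (10000 lux). DMSO droplets as control. Necrosis scored visually on a 0–3 scale at day 2.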

Amaranthus retroflexus [2] = test: Herbicidal activity against Amaranthus retroflexus assessed as diameter of leaf necrosis at 50 ug/ml measured after 2 days post compound treatment by leaf puncture assay; outline: as §1
Sonchus oleraceus [3] = test: Herbicidal activity against Sonchus oleraceus assessed as diameter of leaf necrosis at 250 ug/ml measured after 2 days post-compound treatment by leaf puncture assay; outline: as §1
Amaranthus retroflexus [4] = test: Herbicidal activity against Amaranthus retroflexus assessed as diameter of leaf necrosis at 100 ug/ml measured after 2 days post compound treatment by leaf puncture assay; outline: as §1
[5] = tested on: Avena sterilis subsp. ludoviciana; test: Herbicidal activity against Avena sterilis subsp. ludoviciana assessed as diameter of leaf necrosis at 250 ug/ml measured after 2 days post compound treatment by leaf puncture assay; outline: as §1
Oloptum miliaceum [6] = test: Herbicidal activity against Piptatherum miliaceum assessed as diameter of leaf necrosis at 100 ug/ml measured after 2 days post compound treatment by leaf puncture assay; outline: as §1
Cynodon dactylon [7] = test: Herbicidal activity against Cynodon dactylon assessed as diameter of leaf necrosis at 100 ug/ml measured after 2 days post compound treatment by leaf puncture assay; outline: as §1
Diplotaxis erucoides [8] = test: Herbicidal activity against Diplotaxis erucoides assessed as diameter of leaf necrosis at 50 ug/ml measured after 2 days post compound treatment by leaf puncture assay; outline: as §1
Cynodon dactylon [9] = test: Herbicidal activity against Cynodon dactylon assessed as diameter of leaf necrosis at 250 ug/ml measured after 2 days post compound treatment by leaf puncture assay; outline: as §1
Echinochloa crus-galli [10] = test: Herbicidal activity against Echinochloa crus-galli (barnyard grass) assessed as diameter of leaf necrosis at 50 ug/ml measured after 2 days post compound treatment by leaf puncture assay; outline: as §1
Echinochloa crus-galli [11] = test: Herbicidal activity against Echinochloa crus-galli (barnyard grass) assessed as diameter of leaf necrosis at 100 ug/ml measured after 2 days post compound treatment by leaf puncture assay; outline: as §1
Echinochloa crus-galli [12] = test: Herbicidal activity against Echinochloa crus-galli (barnyard grass) assessed as diameter of leaf necrosis at 250 ug/ml measured after 2 days post compound treatment by leaf puncture assay; outline: as §1
Phalaris canariensis [13] = test: Herbicidal activity against Phalaris canariensis assessed as diameter of leaf necrosis at 250 ug/ml measured after 2 days post compound treatment by leaf puncture assay; outline: as §1
Setaria viridis [14] = test: Herbicidal activity against Setaria viridis assessed as diameter of leaf necrosis at 250 ug/ml measured after 2 days post compound treatment by leaf puncture assay; outline: as §1
Chenopodium album [15] = test: Herbicidal activity against Chenopodium album assessed as diameter of leaf necrosis at 250 ug/ml measured after 2 days post compound treatment by leaf puncture assay; outline: as §1
Phalaris canariensis [16] = test: Herbicidal activity against Phalaris canariensis assessed as diameter of leaf necrosis at 100 ug/ml measured after 2 days post compound treatment by leaf puncture assay; outline: as §1
Chenopodium album [17] = test: Herbicidal activity against Chenopodium album assessed as diameter of leaf necrosis at 50 ug/ml measured after 2 days post compound treatment by leaf puncture assay; outline: as §1
Diplotaxis erucoides [18] = test: Herbicidal activity against Diplotaxis erucoides assessed as diameter of leaf necrosis at 100 ug/ml measured after 2 days post compound treatment by leaf puncture assay; outline: as §1
Diplotaxis erucoides [19] = test: Herbicidal activity against Diplotaxis erucoides assessed as diameter of leaf necrosis at 250 ug/ml measured after 2 days post compound treatment by leaf puncture assay; outline: as §1
Convolvulus arvensis [20] = test: Herbicidal activity against Convolvulus arvensis assessed as diameter of leaf necrosis at 50 ug/ml measured after 2 days post compound treatment by leaf puncture assay; outline: as §1
Sonchus oleraceus [21] = test: Herbicidal activity against Sonchus oleraceus assessed as diameter of leaf necrosis at 50 ug/ml measured after 2 days post-compound treatment by leaf puncture assay; outline: as §1
Digitaria sanguinalis [22] = test: Herbicidal activity against Digitaria sanguinalis (hairy crabgrass) assessed as diameter of leaf necrosis at 250 ug/ml measured after 2 days post compound treatment by leaf puncture assay; outline: as §1
Bromus sterilis [23] = test: Herbicidal activity against Bromus sterilis assessed as diameter of leaf necrosis at 50 ug/ml measured after 2 days post compound treatment by leaf puncture assay; outline: as §1
Setaria viridis [24] = test: Herbicidal activity against Setaria viridis assessed as diameter of leaf necrosis at 50 ug/ml measured after 2 days post compound treatment by leaf puncture assay; outline: as §1
Convolvulus arvensis [25] = test: Herbicidal activity against Convolvulus arvensis assessed as diameter of leaf necrosis at 100 ug/ml measured after 2 days post compound treatment by leaf puncture assay; outline: as §1
Digitaria sanguinalis [26] = test: Herbicidal activity against Digitaria sanguinalis (hairy crabgrass) assessed as diameter of leaf necrosis at 50 ug/ml measured after 2 days post compound treatment by leaf puncture assay; outline: as §1
Oloptum miliaceum [27] = test: Herbicidal activity against Piptatherum miliaceum assessed as diameter of leaf necrosis at 250 ug/ml measured after 2 days post compound treatment by leaf puncture assay; outline: as §1
Digitaria sanguinalis [28] = test: Herbicidal activity against Digitaria sanguinalis (hairy crabgrass) assessed as diameter of leaf necrosis at 100 ug/ml measured after 2 days post compound treatment by leaf puncture assay; outline: as §1
Bromus sterilis [29] = test: Herbicidal activity against Bromus sterilis assessed as diameter of leaf necrosis at 250 ug/ml measured after 2 days post compound treatment by leaf puncture assay; outline: as §1
[30] = tested on: Avena sterilis subsp. ludoviciana; test: Herbicidal activity against Avena sterilis subsp. ludoviciana assessed as diameter of leaf necrosis at 50 ug/ml measured after 2 days post compound treatment by leaf puncture assay; outline: as §1
Convolvulus arvensis [31] = test: Herbicidal activity against Convolvulus arvensis assessed as diameter of leaf necrosis at 250 ug/ml measured after 2 days post compound treatment by leaf puncture assay; outline: as §1
Amaranthus retroflexus [32] = test: Herbicidal activity against Amaranthus retroflexus assessed as diameter of leaf necrosis at 250 ug/ml measured after 2 days post compound treatment by leaf puncture assay; outline: as §1
Sonchus oleraceus [33] = test: Herbicidal activity against Sonchus oleraceus assessed as diameter of leaf necrosis at 100 ug/ml measured after 2 days post-compound treatment by leaf puncture assay; outline: as §1
Cynodon dactylon [34] = test: Herbicidal activity against Cynodon dactylon assessed as diameter of leaf necrosis at 50 ug/ml measured after 2 days post compound treatment by leaf puncture assay; outline: as §1
Phalaris canariensis [35] = test: Herbicidal activity against Phalaris canariensis assessed as diameter of leaf necrosis at 50 ug/ml measured after 2 days post compound treatment by leaf puncture assay; outline: as §1
Bromus sterilis [36] = test: Herbicidal activity against Bromus sterilis assessed as diameter of leaf necrosis at 100 ug/ml measured after 2 days post compound treatment by leaf puncture assay; outline: as §1
Setaria viridis [37] = test: Herbicidal activity against Setaria viridis assessed as diameter of leaf necrosis at 100 ug/ml measured after 2 days post compound treatment by leaf puncture assay; outline: as §1
Chenopodium album [38] = test: Herbicidal activity against Chenopodium album assessed as diameter of leaf necrosis at 100 ug/ml measured after 2 days post compound treatment by leaf puncture assay; outline: as §1
[39] = tested on: Avena sterilis subsp. ludoviciana; test: Herbicidal activity against Avena sterilis subsp. ludoviciana assessed as diameter of leaf necrosis at 100 ug/ml measured after 2 days post compound treatment by leaf puncture assay; outline: as §1

| Structure (SMILES) | Activity (Oloptum miliaceum [1]) | Activity (Amaranthus retroflexus [2]) | Activity (Sonchus oleraceus [3]) | Activity (Amaranthus retroflexus [4]) | Activity [5] | Activity (Oloptum miliaceum [6]) | Activity (Cynodon dactylon [7]) | Activity (Diplotaxis erucoides [8]) | Activity (Cynodon dactylon [9]) | Activity (Echinochloa crus-galli [10]) | Activity (Echinochloa crus-galli [11]) | Activity (Echinochloa crus-galli [12]) | Activity (Phalaris canariensis [13]) | Activity (Setaria viridis [14]) | Activity (Chenopodium album [15]) | Activity (Phalaris canariensis [16]) | Activity (Chenopodium album [17]) | Activity (Diplotaxis erucoides [18]) | Activity (Diplotaxis erucoides [19]) | Activity (Convolvulus arvensis [20]) | other results |
| --- | --- | --- | --- | --- | --- | --- | --- | --- | --- | --- | --- | --- | --- | --- | --- | --- | --- | --- | --- | --- | --- |
| CC(C)=C[C@H]1C[C@H](C)[C@]2(CC[C@]3(C)C[C@H]4[C@@H](C(=O)C[C@@]4(C)O)/C(C=O)=C\C[C@H]32)O1 [6-EPI-OHPIOBOLIN A] | 1 mm | 1 mm | >3 mm | 1 mm | 2 mm | 1 mm | 1 mm | 2 mm | 2 mm | 1 mm | 2 mm | 2 mm | >3 mm | >3 mm | >3 mm | 2 mm | 2 mm | 2 mm | 2 mm | 2 mm | Activity (Sonchus oleraceus [21]): >3 mm; Activity (Digitaria sanguinalis [22]): >3 mm; Activity (Bromus sterilis [23]): 1 mm; Activity (Setaria viridis [24]): >3 mm; Activity (Convolvulus arvensis [25]): 2 mm; Activity (Digitaria sanguinalis [26]): 2 mm; Activity (Oloptum miliaceum [27]): 2 mm; Activity (Digitaria sanguinalis [28]): 2 mm; Activity (Bromus sterilis [29]): 2 mm; Activity [30]: 2 mm; Activity (Convolvulus arvensis [31]): 2 mm; Activity (Amaranthus retroflexus [32]): 1 mm; Activity (Sonchus oleraceus [33]): >3 mm; Activity (Cynodon dactylon [34]): inactive; Activity (Phalaris canariensis [35]): 1 mm; Activity (Bromus sterilis [36]): 1 mm; Activity (Setaria viridis [37]): >3 mm; Activity (Chenopodium album [38]): 2 mm; Activity [39]: 2 mm |
| CC(C)=C[C@H]1C[C@H](C)[C@]2(CC[C@]3(C)C[C@H]4[C@H](C(=O)C[C@@]4(C)O)/C(C=O)=C\C[C@H]32)O1 [OPHIOBOLIN A] | 1 mm | 2 mm | >3 mm | 2 mm | >3 mm | 2 mm | inactive | 2 mm | 1 mm | >3 mm | >3 mm | >3 mm | >3 mm | >3 mm | >3 mm | >3 mm | 2 mm | 2 mm | 2 mm | 2 mm | Activity (Sonchus oleraceus [21]): >3 mm; Activity (Digitaria sanguinalis [22]): >3 mm; Activity (Bromus sterilis [23]): 1 mm; Activity (Setaria viridis [24]): >3 mm; Activity (Convolvulus arvensis [25]): 2 mm; Activity (Digitaria sanguinalis [26]): >3 mm; Activity (Oloptum miliaceum [27]): >3 mm; Activity (Digitaria sanguinalis [28]): >3 mm; Activity (Bromus sterilis [29]): >3 mm; Activity [30]: >3 mm; Activity (Convolvulus arvensis [31]): 2 mm; Activity (Amaranthus retroflexus [32]): >3 mm; Activity (Sonchus oleraceus [33]): >3 mm; Activity (Cynodon dactylon [34]): inactive; Activity (Phalaris canariensis [35]): >3 mm; Activity (Bromus sterilis [36]): 2 mm; Activity (Setaria viridis [37]): >3 mm; Activity (Chenopodium album [38]): 2 mm; Activity [39]: >3 mm |
| CC(C)=C[C@H]1C[C@H](C)[C@]2(CC[C@]3(C)C[C@@H]4C(C)=CC(=O)[C@H]4/C(CO)=C\C[C@H]32)O1 | inactive | inactive | inactive | inactive | inactive | inactive | inactive | inactive | inactive | inactive | inactive | inactive | inactive | inactive | inactive | inactive | inactive | inactive | inactive | inactive | Activity (Sonchus oleraceus [21]): inactive; Activity (Digitaria sanguinalis [22]): inactive; Activity (Bromus sterilis [23]): inactive; Activity (Setaria viridis [24]): inactive; Activity (Convolvulus arvensis [25]): inactive; Activity (Digitaria sanguinalis [26]): inactive; Activity (Oloptum miliaceum [27]): inactive; Activity (Digitaria sanguinalis [28]): inactive; Activity (Bromus sterilis [29]): inactive; Activity [30]: inactive; Activity (Convolvulus arvensis [31]): inactive; Activity (Amaranthus retroflexus [32]): inactive; Activity (Sonchus oleraceus [33]): inactive; Activity (Cynodon dactylon [34]): inactive; Activity (Phalaris canariensis [35]): inactive; Activity (Bromus sterilis [36]): inactive; Activity (Setaria viridis [37]): inactive; Activity (Chenopodium album [38]): inactive; Activity [39]: inactive |
